# Measurements: PubChem BioAssay AID652011 (Sanford-Burnham Center for Chemical Genomics, 2013)
# Values joined by “and” are separate entries in the source; they are usually repeats but may differ in a detail not shown here. Equal values may be shown once.
# Target: Endothelial PAS domain-containing protein 1 (Homo sapiens) (UniProt Q99814)
# Experiment: HIF-1a and HIF-2a reporter inhibitors, SAR follow-up, cell-based, luminescence, MIAPaCa-2, 786-0, panel (AID 652011)
# Details: MIAPaCa-2/PANC HIF reporter, luciferase luminescence, desferoxamine, overnight, HIF2a PANC, run 2; at 99 µM (top of the series)
# Summary of the method: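 Probe or stimulus – desferoxamine stimulus · Times – overnight compound incubation at 37 °C, 10 min reagent · Doses – compounds from 10 mM and 0.3125 mM stocks, 1% DMSO final · Technique – luminescence, One-Glo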
# Chain of Endothelial PAS domain-containing protein 1 (Homo sapiens) (Q99814 whole entry, looked up, the tested form may be a part): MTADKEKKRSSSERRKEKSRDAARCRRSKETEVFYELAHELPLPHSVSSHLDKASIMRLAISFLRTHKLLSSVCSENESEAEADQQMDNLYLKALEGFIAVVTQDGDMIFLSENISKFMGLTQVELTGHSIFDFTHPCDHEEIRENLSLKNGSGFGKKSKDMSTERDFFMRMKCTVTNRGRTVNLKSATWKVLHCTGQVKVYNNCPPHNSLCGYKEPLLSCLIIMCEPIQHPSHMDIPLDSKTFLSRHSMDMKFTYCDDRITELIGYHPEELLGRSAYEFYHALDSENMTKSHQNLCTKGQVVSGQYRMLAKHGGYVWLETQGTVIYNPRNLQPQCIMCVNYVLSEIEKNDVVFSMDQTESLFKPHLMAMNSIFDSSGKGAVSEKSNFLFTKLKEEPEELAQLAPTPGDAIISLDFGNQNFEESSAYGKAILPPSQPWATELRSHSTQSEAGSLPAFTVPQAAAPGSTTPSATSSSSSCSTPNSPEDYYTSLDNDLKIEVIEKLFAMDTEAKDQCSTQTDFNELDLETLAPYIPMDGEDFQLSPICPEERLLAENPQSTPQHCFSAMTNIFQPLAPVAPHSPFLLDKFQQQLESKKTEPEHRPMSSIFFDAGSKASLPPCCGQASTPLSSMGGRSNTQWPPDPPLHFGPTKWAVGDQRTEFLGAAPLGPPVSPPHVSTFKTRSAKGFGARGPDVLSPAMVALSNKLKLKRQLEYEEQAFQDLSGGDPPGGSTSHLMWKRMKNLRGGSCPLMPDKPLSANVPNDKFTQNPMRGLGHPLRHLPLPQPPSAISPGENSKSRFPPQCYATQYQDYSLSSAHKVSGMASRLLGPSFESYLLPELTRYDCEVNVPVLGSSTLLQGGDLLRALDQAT
row,Compound,inhibition
1,CCNC(=O)CCc1nc(-c2ccc(C(C)(C)C)cc2)no1,84.7% and 55.9%
2,CCc1ccc(-c2noc(CCC(=O)NC3CC3)n2)cc1,-46.2%
3,CNC(=O)CCc1nc(-c2ccc(Cl)cc2)no1,-17.8%
4,CNC(=O)CCc1nc(-c2ccc(C(C)(C)C)cc2)no1,47.3%
5,CC(C)(C)NC(=O)CCc1nc(-c2ccccc2)no1,-18.9%
6,CCNC(=O)CCc1nc(-c2ccccc2C)no1,-1.15%
7,CN(C)C(=O)CCc1nc(-c2ccc(C(C)(C)C)cc2)no1,42.5% and -5.18%
8,CCNC(=O)CCc1nc(-c2ccccc2Cl)no1,13.5%
9,CC(C)(C)NC(=O)CCc1nc(-c2ccc(C(C)(C)C)cc2)no1,102%
10,CC(C)(C)c1ccc(-c2noc(CCC(=O)NCc3ccco3)n2)cc1,99.3% and 99%
11,CCCCc1ccc(-c2noc(CCC(=O)NCC)n2)cc1,9.61%
12,CCNC(=O)CCc1nc(-c2cccc(F)c2)no1,-6.32%
13,O=C(CCc1nc(-c2ccccc2)no1)NC1CC1,56.6%
14,CNC(=O)CCc1nc(-c2ccc(OC)cc2)no1,-21.8%
15,CNC(=O)CCc1nc(-c2ccc(F)cc2)no1,8.8%
16,CC(C)(C)c1ccc(-c2noc(CCC(N)=O)n2)cc1,124% and 92.8%
17,CNC(=O)CCc1nc(-c2ccc(C(C)C)cc2)no1,8.04%
18,CCCCc1ccc(-c2noc(CCC(=O)NC3CC3)n2)cc1,16%
19,COc1cccc(NC(=O)CCc2nc(-c3ccc(C(C)(C)C)cc3)no2)c1,131%
20,CCCNC(=O)CCc1nc(-c2ccc(C(C)(C)C)cc2)no1,73%
21,CCNC(=O)CCc1nc(-c2c(Cl)cccc2Cl)no1,31.9%
22,CCOc1ccccc1NC(=O)CCc1nc(-c2ccc(C(C)(C)C)cc2)no1,112%
23,CC(C)(C)c1ccc(-c2noc(CCC(=O)Nc3cccnc3)n2)cc1,126%
24,CC(C)(C)c1ccc(-c2noc(CCC(=O)N3CCOCC3)n2)cc1,32.4%
25,CC(C)(C)c1ccc(-c2noc(CCC(=O)Nc3ccccc3)n2)cc1,128%
26,CCc1ccc(-c2noc(CCC(=O)NC(C)(C)C)n2)cc1,-22.9%
27,CCOc1ccc(-c2noc(CCC(=O)NC)n2)cc1,112%
28,CCNC(=O)CCc1nc(-c2ccccc2)no1,13%
29,CC(C)c1ccc(-c2noc(CCC(=O)NC3CC3)n2)cc1,26.7%
30,CCc1ccc(-c2noc(CCC(=O)NC(C)CC)n2)cc1 (stereo not given),-30.6%
